Source: ChEMBL document CHEMBL4765302, “Design, synthesis and biological evaluation of novel histone deacetylase1/2 (HDAC1/2) and cyclin-dependent Kinase2 (CDK2) dual inhibitors against malignant cancer” (Eur J Med Chem, 2020)
Calls of active or inactive are those of the source. The rule behind the calls is not given here.

Key:
[1] = system: A-375; test: Induction of apoptosis in human A-375 cells assessed as viable cells at 0.5 uM incubated for 48 hrs by annexin V-FITC and PI staining based flow cytometry (reference value: 96.3 %); format: functional; conditions: read-out: Activity
[2] = system: HeLa; test: Induction of apoptosis in human HeLa cells assessed as late apoptotic cells at 1 uM incubated for 48 hrs by annexin V-FITC and PI staining based flow cytometry (reference value: 0.870 %); format: functional
[3] = system: HepG2; test: Antiproliferative activity against human HepG2 cells assessed as reduction in cell growth incubated for 72 hrs by CCK-8 assay; format: functional, cell-based; conditions: HepG2, 72 h
Procedure, shortened: (§1)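 IC50 by CCK-8 assay across five solid-tumour lines (HCT116, HepG2, H460, HeLa, A375). Run only for compounds chosen after the single-concentration screen, with CS055 and roscovitine as references.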

[4] = system: A-375; test: Cytotoxicity against human A-375 cells assessed as effect on cell morphology at 0.5 to 8 micromol incubated for 48 hrs by microscopic analysis; format: functional, cell-based; conditions: dose 0.5-8 µmol
Procedure, shortened: (§2)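 Five cancer cell lines treated with compound or DMSO (0.1 %) for 48 h. Morphology inspected by light microscopy at 10× objective.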

[5] = system: HeLa; test: Antiproliferative activity against human HeLa cells assessed as reduction in cell growth incubated for 72 hrs by CCK-8 assay; format: functional, cell-based; procedure, shortened: as §1
[6] = system: NCI-H460; test: Antiproliferative activity against human NCI-H460 cells assessed as reduction in cell growth incubated for 72 hrs by CCK-8 assay; format: functional, cell-based; conditions: NCI-H460, 72 h; procedure, shortened: as §1
[7] = system: HCT-116; test: Induction of apoptosis in human HCT-116 cells assessed as early apoptotic cells at 0.5 uM incubated for 48 hrs by annexin V-FITC and PI staining based flow cytometry (reference value: 4.14 %); format: functional
[8] = system: HeLa; test: Cytotoxicity against human HeLa cells assessed as effect on cell morphology at 0.5 to 8 micromol incubated for 48 hrs by microscopic analysis; format: functional, cell-based; conditions: dose 0.5-8 µmol; procedure, shortened: as §2
[9] = system: HeLa; test: Induction of apoptosis in human HeLa cells assessed as necrotic cells at 2 uM incubated for 48 hrs by annexin V-FITC and PI staining based flow cytometry (reference value: 0.124 %); format: functional
[10] = Toxicity in Balb/c mouse xenografted with human HCT-116 cells assessed as reduction in body weight at 25 to 100 mg/kg, ip administered for 21 days and measured on day 21; format: organism-based; conditions: in vivo, 504 h, dose 25-100 mg/kg, time 21 day
Procedure, shortened: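 BALB/c nude mice bearing HCT116 xenografts were dosed once daily by intraperitoneal injection at 25, 50 or 100 mg/kg for 21 days, starting when tumours reached 100-300 mm³. Body weight was tracked over the dosing period and compared with the blank group.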

[11] = system: NCI-H460; test: Induction of apoptosis in human NCI-H460 cells assessed as viable cells at 0.5 uM incubated for 48 hrs by annexin V-FITC and PI staining based flow cytometry (reference value: 90.4 %); format: functional; conditions: read-out: Activity
[12] = system: A-375; test: Induction of apoptosis in human A-375 cells assessed as early apoptotic cells at 0.5 uM incubated for 48 hrs by annexin V-FITC and PI staining based flow cytometry (reference value: 1.34 %); format: functional
[13] = system: A-375; test: Induction of apoptosis in human A-375 cells assessed as late apoptotic cells at 2 uM incubated for 48 hrs by annexin V-FITC and PI staining based flow cytometry (reference value: 2.24 %); format: functional
[14] = system: HeLa; test: Induction of apoptosis in human HeLa cells assessed as necrotic cells at 0.5 uM incubated for 48 hrs by annexin V-FITC and PI staining based flow cytometry (reference value: 0.124 %); format: functional
[15] = system: A-375; test: Induction of ROS accumulation in human A-375 cells at 1 uM incubated for 24 hrs by DCFH-DA staining based confocal microscopic analysis; format: functional, cell-based
Procedure, shortened: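 A375 cells treated at 1 µM or with DMSO blank for 24 h. Intracellular ROS detected with the fluorescent dye DCFH-DA.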

[16] = Half life in ICR mouse at 4 mg/kg, iv measured upto 24 hrs by LC-MS/MS analysis; format: ADME, organism-based; conditions: in vivo
Procedure, shortened: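 Male ICR mice (N=9). Single dose, either 4 mg/kg intravenous or 20 mg/kg intraperitoneal. Parameters derived: T1/2, Tmax, Cmax, AUC0-t, MRT0-t and CL, with F for the intraperitoneal arm.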

[17] = system: A-375; test: Induction of apoptosis in human A-375 cells assessed as necrotic cells incubated for 48 hrs by annexin V-FITC and PI staining based flow cytometry; format: functional, cell-based; conditions: dose 0.5-2 µM
[18] = system: HeLa; test: Induction of apoptosis in human HeLa cells assessed as viable cells at 2 uM incubated for 48 hrs by annexin V-FITC and PI staining based flow cytometry (reference value: 98.5 %); format: functional; conditions: read-out: Activity
[19] = biological target: Histone deacetylase 1 (Homo sapiens, UniProt Q13547); test: Inhibition of recombinant human HDAC1 at 10 uM using SIRT1 as substrate incubated for 10 mins followed by substrate addition and measured after 30 mins by fluorescence based assay relative to control; conditions: time 40.0 min
Procedure, shortened: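 Enzyme inhibition of HDAC1 measured at a single concentration of 10 µM, tested alongside the cell-growth screen.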

[20] = system: NCI-H460; test: Induction of apoptosis in human NCI-H460 cells assessed as necrotic cells at 0.5 uM incubated for 48 hrs by annexin V-FITC and PI staining based flow cytometry (reference value: 0.632 %); format: functional
[21] = system: NCI-H460; test: Induction of apoptosis in human NCI-H460 cells assessed as necrotic cells at 1 uM incubated for 48 hrs by annexin V-FITC and PI staining based flow cytometry (reference value: 0.632 %); format: functional
[22] = biological target: Histone deacetylase 2 (Homo sapiens, UniProt Q92769); test: Inhibition of recombinant human HDAC2 using FLUOR-DE-LYS-Green as substrate incubated for 10 mins followed by substrate addition and measured after 30 mins by fluorescence based assay
Procedure, shortened: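 IC50 values reported as means of at least two separate determinations, expressed as mean ±SD.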

[23] = system: HeLa; test: Induction of apoptosis in human HeLa cells assessed as necrotic cells at 1 uM incubated for 48 hrs by annexin V-FITC and PI staining based flow cytometry (reference value: 0.124 %); format: functional
[24] = system: NCI-H460; test: Induction of apoptosis in human NCI-H460 cells assessed as early apoptotic cells at 1 uM incubated for 48 hrs by annexin V-FITC and PI staining based flow cytometry (reference value: 2.88 %); format: functional
[25] = system: A-375; test: Antiproliferative activity against human A-375 cells assessed as reduction in cell growth incubated for 72 hrs by CCK-8 assay; format: functional, cell-based; conditions: A-375, 72 h; procedure, shortened: as §1
[26] = system: NCI-H460; test: Induction of apoptosis in human NCI-H460 cells assessed as early apoptotic cells at 2 uM incubated for 48 hrs by annexin V-FITC and PI staining based flow cytometry (reference value: 2.88 %); format: functional
[27] = system: HCT-116; test: Cytotoxicity against human HCT-116 cells assessed as effect on cell morphology at 0.5 to 8 micromol incubated for 48 hrs by microscopic analysis; format: functional, cell-based; conditions: dose 0.5-8 µmol; procedure, shortened: as §2
[28] = system: HCT-116; test: Induction of cell cycle arrest in human HCT-116 cells assessed as G2/M phase at 0.5 uM incubated for 24 hrs by PI staining based flow cytometry (reference value: 27.46 %); format: functional
Procedure, shortened: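 Treatment at 2, 1 and 0.5 μM for 24 h, alongside CS055 and roscovitine, against a DMSO (0.1 %) blank. Cells then stained with propidium iodide and analyzed by flow cytometry.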

Chain of Histone deacetylase 2 (Q92769 whole entry): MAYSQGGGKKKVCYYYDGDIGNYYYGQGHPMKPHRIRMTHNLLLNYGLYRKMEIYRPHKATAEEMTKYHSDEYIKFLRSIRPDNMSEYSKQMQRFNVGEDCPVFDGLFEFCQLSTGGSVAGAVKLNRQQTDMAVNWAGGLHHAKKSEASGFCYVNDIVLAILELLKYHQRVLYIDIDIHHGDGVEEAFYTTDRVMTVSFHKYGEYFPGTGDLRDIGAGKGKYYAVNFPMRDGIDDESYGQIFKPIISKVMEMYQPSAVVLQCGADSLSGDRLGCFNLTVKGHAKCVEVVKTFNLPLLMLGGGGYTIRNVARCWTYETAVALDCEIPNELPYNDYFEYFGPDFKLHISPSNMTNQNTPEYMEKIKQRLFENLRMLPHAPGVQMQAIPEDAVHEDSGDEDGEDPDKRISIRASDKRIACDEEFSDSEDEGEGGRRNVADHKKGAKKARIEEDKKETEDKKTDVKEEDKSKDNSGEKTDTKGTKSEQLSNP
Chain of Histone deacetylase 1 (Q13547 whole entry): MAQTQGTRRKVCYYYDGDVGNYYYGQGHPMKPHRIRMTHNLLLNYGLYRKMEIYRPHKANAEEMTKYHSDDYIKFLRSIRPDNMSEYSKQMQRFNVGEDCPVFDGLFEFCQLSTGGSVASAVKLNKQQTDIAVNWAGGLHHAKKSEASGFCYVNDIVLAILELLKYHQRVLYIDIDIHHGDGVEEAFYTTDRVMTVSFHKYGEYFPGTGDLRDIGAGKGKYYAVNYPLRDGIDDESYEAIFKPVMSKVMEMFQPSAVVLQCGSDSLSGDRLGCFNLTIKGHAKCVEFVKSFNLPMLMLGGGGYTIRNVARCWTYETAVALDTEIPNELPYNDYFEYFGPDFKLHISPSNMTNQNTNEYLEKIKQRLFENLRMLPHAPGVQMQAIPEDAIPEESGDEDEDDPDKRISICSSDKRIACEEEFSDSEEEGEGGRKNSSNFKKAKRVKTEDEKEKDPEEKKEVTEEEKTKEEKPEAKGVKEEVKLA

Cc1ccc(Nc2nc(Cl)nc3c2ncn3Cc2ccc(C(=O)Nc3ccccc3N)cc2)cc1
viability at 0.5 µM [1]: 16.4%
Activity [2]: 8.63%
IC50 [3]: 860 nM
Activity [4]: Active
IC50 [5]: 1050 nM
IC50 [6]: 1590 nM
Activity [7]: 60.7%
Activity [8]: Active
Activity [9]: 0.243%
Activity [10]: Non-Toxic
viability at 0.5 µM [11]: 88.7%
Activity [12]: 10.6%
Activity [13]: 84.8%
Activity [14]: 0.31%
Activity [15]: Active
half-life [16]: 1.48 h
Activity [17]: Dose-dependent effect
viability at 2 µM [18]: 77.4%
inhibition [19]: 88.7%
Activity [20]: 0.254%
Activity [21]: 0.871%
IC50 [22]: 23.1 nM
Activity [23]: 0.363%
Activity [24]: 18.6%
IC50 [25]: 470 nM
Activity [26]: 12%
Activity [27]: Active
Activity [28]: 76.99%
